The results in this text go back to ChEMBL document CHEMBL3271968, “Novel bis(benzamidino) compounds with an aromatic central link. Inhibitors of thrombin, pancreatic kallikrein, trypsin, and complement” (J Med Chem, 1976).

A word on the Ki: it is a dissociation constant, usually derived from enzyme kinetics or from competition with a known ligand. A lower Ki goes with tighter binding. The term inhibition denotes the drop in the measured response relative to a control, in per cent. As a reminder, the IC50 is the concentration that inhibits the measured activity by half.

The nature of experiment [1]: Inhibition of bovine trypsin using BANA as substrate after 15 to 30 mins. Details: species or system Bos taurus.
Experiment [2] concerns Plasma. Description: Anticoagulant activity in human plasma assessed as partial thromboplastin time at 5 uM (reference value: 59 +/- 2.6 secs). The class given is functional.
The next experiment addresses T1, Glandular kallikrein (Sus scrofa, UniProt P00752).
T1 sequence (P00752 whole entry): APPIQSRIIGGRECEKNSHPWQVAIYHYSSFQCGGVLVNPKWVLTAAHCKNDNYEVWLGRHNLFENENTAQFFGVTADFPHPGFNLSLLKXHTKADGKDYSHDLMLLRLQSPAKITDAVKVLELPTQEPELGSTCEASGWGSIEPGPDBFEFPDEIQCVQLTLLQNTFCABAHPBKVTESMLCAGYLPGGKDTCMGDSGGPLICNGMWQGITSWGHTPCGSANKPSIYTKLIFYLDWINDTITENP
Description: Inhibition of porcine pancreatic kallikrein using BANA as substrate after 15 to 180 mins. The essentials:
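Porcine pancreatic kallikrein (635 Frey units/mg) amidase assay, pH 8.1, 37°, 15-180 min. […] Ki came from Dixon plots at two substrate concentrations. Means ± SD, n = 3.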

For experiment [3], the species on record is Cavia porcellus. Description: Inhibition of guinea pig complement-mediated immune lysis of sheep red blood cells at 10 uM after 12 mins. The essentials:
(§1)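 Inhibitor in Tris/Mg/Ca/NaCl/gelatin buffer was preincubated 15 min at 37° with guinea pig complement (1:100 of 200 CH50/ml). Sheep erythrocytes (10^9/ml) presensitized with rabbit hemolysin (1:800) were added, and tubes incubated 12 min at 37°. Cold citrate-saline stopped lysis. Hemoglobin at 524 nm was converted to % inhibition via a complement standard curve, corrected for inhibitor lysis, in duplicate.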

Experiment [4] has as its system Plasma. The experiment in a line: Anticoagulant activity in human plasma assessed as partial thromboplastin time at 0.1 mM (reference value: 59 +/- 2.6 secs). The class given is functional.
Another experiment relates to Rattus norvegicus. Description: Anticoagulant activity in Wistar rat plasma assessed as activation of partial thromboplastin time at 1.9 mg/kg, iv. It counts as functional, organism-based. Details: dose 1.9 mg/kg. The essentials: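 Female Wistar rats (about 300 g), anesthetized with sodium pentobarbital 25 mg/kg sc, received inhibitor at 1.9 mg/kg iv. Post-injection plasma was separated by centrifugation. 0.1 ml was mixed with Celite suspension, saline and partial thromboplastin, agitated 3 min at 37°, recalcified with 0.02 M CaCl2, and activated PTT clotting time recorded.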

For experiment [5], the species on record is Cavia porcellus. The experiment in a line: Inhibition of guinea pig complement-mediated immune lysis of sheep red blood cells at 30 uM after 12 mins. The essentials:
as §1

The target in the next experiment is Prothrombin (Bos taurus, UniProt P00735). The experiment in a line: Inhibition of amidase activity of bovine thrombin using BANA as substrate after 15 to 40 mins.
A further experiment concerns the target Prothrombin (Bos taurus) (UniProt P00735). The experiment in a line: Inhibition of bovine thrombin-mediated blood clotting formation in presence of human fibrinogen.
The species named for experiment [6] is Cavia porcellus. Description: Inhibition of guinea pig complement-mediated immune lysis of sheep red blood cells at 0.1 mM after 12 mins. The essentials:
as §1

Experiment [7] deals with Plasma. Description: Anticoagulant activity in human plasma assessed as partial thromboplastin time at 10 uM (reference value: 59 +/- 2.6 secs). It counts as functional.

The source made the active and inactive calls. No cut-off for these calls is given here.

In the case of `Cl.N=C(N)c1ccc(OCc2ccc(COc3ccc(C(=N)N)cc3)cc2)cc1`, the Ki was 1.3 µM in experiment [1], 11.4 µM at Glandular kallikrein and 3.4 µM on Prothrombin. The results for the APTT in the experiment on Plasma [2], in the experiment with Plasma [4] and in the experiment on Plasma [7] were 147 s, 725 s and 176 s, respectively. Besides, the inhibition in the experiment listed under Cavia porcellus [3] stood at 0%; in the experiment filed under Cavia porcellus [5] it was 0%; in the experiment listed under Cavia porcellus [6] it was 25.9%. In addition, the result in the experiment with Rattus norvegicus was inactive. Besides, the IC50 on Prothrombin (Bos taurus) is 17 µM.
